Results as given in ChEMBL document CHEMBL1926513, “Synthesis of novel cinnamanilides as potential immunosuppressive agents” (Eur J Med Chem, 2012).
pIC50: −log10 of the molar value. Active and inactive are the calls of the source. No cut-off for these calls is given here.

Assays:
[1] = Immunosuppressive activity in BALB/c mouse splenocytes assessed as inhibition of CD3/CD28-induced cell proliferation at 5 ug/mL after 48 hrs by MTT assay; type: functional; settings: Splenocyte
Outline: (§1)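 Splenocytes from 6 to 8 week-old BALB/c mice (erythrocytes lysed with ammonium chloride, washed in PBS/2% FBS) plated at 5 × 10⁵ cells/well in RPMI 1640 with 10% FBS and antibiotics; CD3/CD28 co-stimulation with compound ([…] as printed for single-concentration screen, or a concentration series for IC50) for 48 h; survival by MTT.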

[2] = Immunosuppressive activity in BALB/c mouse splenocytes assessed as inhibition of CD3/CD28-induced cell proliferation after 48 hrs by MTT assay; type: functional, cell-based; settings: Splenocyte; outline: as §1
[3] = Cytotoxicity against BALB/c mouse splenocytes at 1 to 10 ug/mL after 48 hrs by MTT assay; type: cell-based; settings: splenocyte
Outline: (§2)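 Spleen cells from 6 to 8 week-old BALB/c mice, single-cell suspension, erythrocytes depleted with ammonium chloride, washed in PBS/2% FBS; 5 × 10⁵ cells/well in RPMI 1640 with 10% FBS, penicillin, streptomycin; unstimulated or CD3/CD28-co-stimulated cells exposed to varied compound concentrations for 48 h; viability by MTT. Compounds from DMSO stocks diluted in RPMI-1640/10% FBS.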

[4] = system: Splenocyte; assay: Cytotoxicity against CD3/CD28-induced BALB/c mouse splenocytes at 1 to 10 ug/mL after 48 hrs by MTT assay; type: functional, cell-based; outline: as §2

SMILES | inhibition at 5 µg/mL [1] [%] | pIC50 [2] | Activity [3] | Activity [4]
CO/C(=C\c1ccc(Br)cc1)C(=O)Nc1ccc(F)cc1 | < 50 |  |  | 
CO/C(=C\c1ccc(Cl)cc1)C(=O)Nc1ccc(C(C)C)cc1 | < 50 |  |  | 
CO/C(=C\c1ccc(Cl)cc1)C(=O)Nc1ccccc1 | < 50 |  |  | 
CO/C(=C\c1ccc(OC)cc1)C(=O)Nc1ccc(Cl)cc1 | > 50 | 4.83 |  | 
CO/C(=C\c1ccc(F)cc1)C(=O)Nc1ccc(OC)cc1 | > 50 | 4.87 |  | 
CO/C(=C\c1ccc(Br)cc1)C(=O)Nc1ccc(C(C)C)cc1 | < 50 |  |  | 
CO/C(=C\c1ccc(Cl)cc1)C(=O)Nc1ccc(Cl)cc1 | < 50 |  |  | 
CO/C(=C\c1ccc(F)cc1)C(=O)Nc1ccc(Cl)cc1 | > 50 | 5.02 |  | 
CO/C(=C\c1ccccc1)C(=O)Nc1ccc(Cl)cc1 | > 50 | 4.77 |  | 
CO/C(=C\c1ccc(Br)cc1)C(=O)Nc1ccccc1 | < 50 |  |  | 
CO/C(=C\c1ccc(OC)cc1)C(=O)Nc1ccc(C(C)C)cc1 | < 50 |  |  | 
CO/C(=C\c1ccc(F)cc1)C(=O)Nc1ccc(C)cc1 | < 50 |  |  | 
CO/C(=C\c1ccc(OC)cc1)C(=O)Nc1ccc(F)cc1 | < 50 |  |  | 
CO/C(=C\c1ccccc1)C(=O)Nc1ccc(C)cc1 | > 50 | 4.78 |  | 
CO/C(=C\c1ccc(Br)cc1)C(=O)Nc1ccc(Cl)cc1 | < 50 |  |  | 
CO/C(=C\c1ccc(OC)cc1)C(=O)Nc1ccc(OC)cc1 | < 50 |  |  | 
CO/C(=C\c1ccc(F)cc1)C(=O)Nc1ccc(Br)cc1 | < 50 |  |  | 
CO/C(=C\c1ccc(Br)cc1)C(=O)Nc1ccc(OC)cc1 | < 50 |  |  | 

SMILES | inhibition at 5 µg/mL [1] [%] | pIC50 [2] | Activity [3] | Activity [4]
CO/C(=C\c1ccc(Cl)cc1)C(=O)Nc1ccc(F)cc1 | > 50 | 4.85 |  | 
CO/C(=C\c1ccc(F)cc1)C(=O)Nc1ccc(C(C)C)cc1 | > 50 | 5.33 | Non-toxic | Active
CO/C(=C\c1ccc(OC)cc1)C(=O)Nc1ccc(C)cc1 | > 50 | 6.03 | Non-toxic | Active
CO/C(=C\c1ccc(Cl)cc1)C(=O)Nc1ccc(Br)cc1 | > 50 | 4.96 |  | 
CO/C(=C\c1ccc(Br)cc1)C(=O)Nc1ccc(C)cc1 | > 50 | 4.89 |  | 
CO/C(=C\c1ccc(Cl)cc1)C(=O)Nc1ccc(OC)cc1 | < 50 |  |  | 
CO/C(=C\c1ccc(Cl)cc1)C(=O)Nc1ccc(C)cc1 | > 50 | 4.90 |  | 
CO/C(=C\c1ccc(OC)cc1)C(=O)Nc1ccccc1 | < 50 |  |  | 
CO/C(=C\c1ccccc1)C(=O)Nc1ccc(F)cc1 | > 50 | 5.31 |  | 
CO/C(=C\c1ccc(F)cc1)C(=O)Nc1ccccc1 | < 50 |  |  | 
CO/C(=C\c1ccccc1)C(=O)Nc1ccc(Br)cc1 | < 50 |  |  | 
CO/C(=C\c1ccc(OC)cc1)C(=O)Nc1ccc(Br)cc1 | > 50 | 5.75 | Non-toxic | Active
CO/C(=C\c1ccccc1)C(=O)Nc1ccc(C(C)C)cc1 | > 50 | 5.46 | Non-toxic | Active
CO/C(=C\c1ccc(F)cc1)C(=O)Nc1ccc(F)cc1 | < 50 |  |  | 
CO/C(=C\c1ccccc1)C(=O)Nc1ccc(OC)cc1 | < 50 |  |  | 
CO/C(=C\c1ccccc1)C(=O)Nc1ccccc1 | > 50 | 4.82 |  | 
CO/C(=C\c1ccc(Br)cc1)C(=O)Nc1ccc(Br)cc1 | < 50 |  |  | 
